# Assay outcomes (PubChem)
# Only a selection was taken, and hits are over-represented in it overall.
# PTEN del growth = growth suppressors of cells with PTEN tumor suppressor deletion | HCT116 PTEN-null viability, CellTiter-Glo, 60 h; stronger effect = lower value | viability, % at 10 µM | 1.2% of 140,000 active | AID 827;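 active = viability at or below a set limit, 4 SD under the median of all tested compounds, cut at about 3.7% in these data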;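 also: PTEN knockout HCT116 line with beta catenin targeted HCT116 as companion control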
# HUVEC inhibit = human endothelial cell proliferation inhibition; HUVEC proliferation, CellTiter-Glo luminescence, 72 h; stronger effect = lower value; viability, % at 10 µM (by protocol); 1.1% of 86,000 active; AID 648;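 active = viability at or below 30%; inactive = viability above 30%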;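 also: 100% = median luminescence of DMSO-only cell control wells on each plate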
# H69AR inhibit = blocks growth of human H69AR lung tumor cells; viability, % at 10 µM; H69AR lung tumor viability, ATP luminescence, 72 h; stronger effect = lower value; 6% of 85,000 active;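 active = viability at or below 40%; inactive = viability above 40%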;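 also: multidrug resistant small cell line overexpressing MRP-1 efflux transporter; 100% = mean luminescence of untreated control wells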
# HCT116 bCat-KO = beta-catenin-lacking colon tumor cell growth suppression; HCT116 beta-catenin knockout viability, CellTiter-Glo, 60 h; stronger effect = lower value; viability, % at 10 µM; 1.5% of 140,000 active;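 active = viability at or under a set limit, the compound median less 4 SD, cut at about 6% in these data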;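 also: 0% = Hyamine 1622 control at 20 µM and 100% = untreated cell control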
# Lung fibro prol = blocks proliferation of human lung fibroblasts; LL 47 human lung fibroblast viability, ATP luminescence; stronger effect = lower value; viability, % at 10 µM; 1.1% of 85,000 active; AID 719;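 active = viability at or below 50% in the single dose screen; inactive = viability above 50%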;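 also: compound exposure lasted 72 h before the ATP readout; 100% = median luminescence of untreated cell-only wells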
#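 Material: Human LL 47 lung fibroblast cells | Input: 1,150 cells/well | Buffer or medium: IMEM plus 15% FBS | Compound dosing: 0.1% DMSO in all compound wells | Times: Overnight cell rest, 72 h compound treatment at 37 °C | Signal: CellTiter-Glo luminescence measuring cellular ATP | Measure: % viability versus median cells-only luminescence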
# * = called active by the depositor; · = no result given.
SMILES,PTEN del growth,HUVEC inhibit,H69AR inhibit,HCT116 bCat-KO,Lung fibro prol
COCCCN(C(=S)Nc1cc(C)cc(C)c1)C(C)c1ccncc1 (stereo not drawn),93,·,·,92,·
COc1cc(C2C(N3C(=O)c4ccccc4C3=O)C(=O)N2c2cccc(C)c2)cc(OC)c1OC (stereo not drawn),96,·,·,93,·
COc1cc(N=c2ssnc2Cl)c(OC)cc1Cl,104,85,1.1*,101,44*
CCC(C)(C(=O)Nc1ccccc1C)N(C(=O)CNC(C)=O)c1ccccc1C (stereo not drawn),96,·,·,94,·
CCOc1ccc(C(=O)Nc2c(C(N)=O)oc3ccccc23)cc1,83,86,44,92,92
Cc1[nH]nc2c1C(c1ccsc1C)C(C#N)=C(N)O2 (stereo not drawn),1.2*,·,·,91,·
Cc1cccc(S(=O)(=O)Nc2cccc(-c3cn4ccsc4n3)c2)c1,90,·,·,96,·
CC(=O)O[C@]1(C(C)=O)CC[C@H]2[C@@H]3C=C(Cl)C4=CC(=O)CC[C@]4(C)[C@H]3CC[C@@]21C,62,87,19*,65,80
O=C(CSCc1c(F)cccc1Cl)NCc1cccnc1,95,·,·,103,·
CCN(CC)C(=O)CSCc1cnn(-c2ccccc2)c1-n1cccc1,68,102,70,71,90
Cc1noc(C)c1COC(=O)c1ccc2c(c1)S(=O)(=O)c1ccccc1C2=O,96,95,84,99,107
CCOC(=O)C(C(=O)OCC)C(Nc1cccc(Br)c1)c1ccccc1 (stereo not drawn),1.6*,·,·,3.5*,·
CCNc1ccc(Br)cc(C(=O)/C=C/c2ccc(Cl)cc2)c1=O,4,·,·,7,·
CCOc1cc(/C=N\NC(=O)c2ccc(NC(=O)CC)cc2)ccc1OC(=O)c1ccccc1,106,·,·,96,·
CN1CCC/C1=C/C=C1\SC(=S)NC1=O,86,·,·,100,·
CCOc1ccc(NCc2nnc(SCC(=O)Nc3nc(-c4ccccc4)cs3)n2-c2ccccc2)cc1,1.0*,·,·,1.3*,·
CCN(CC)S(=O)(=O)c1cc(C(=O)OCC(=O)Nc2cccc(C)c2C)ccc1F,103,·,·,93,·
CCNc1ccc(Br)cc(C(=O)/C=C/c2c(Cl)cccc2Cl)c1=O,1.5*,7.9*,2.0*,3.5*,63
O=C(N/N=C/c1cccnc1)C(O)c1ccccc1 (stereo not drawn),99,·,·,88,·
CCOc1ccc(C(=O)N(Cc2ccc(OC)cc2)Cc2cc3cc(OC)ccc3[nH]c2=O)cc1,92,70,19*,87,86
CC(=O)OCCCNc1cc(Sc2nc3ccccc3s2)c2nonc2c1[N+](=O)[O-],4,·,·,3.7*,·
Cc1nn(-c2cc(N3CCOCC3)ccc2[N+](=O)[O-])c(=O)c2ccccc12,98,91,101,98,96
OC(COCc1ccc2c(c1)OCO2)CN1CCN(Cc2ccccc2)CC1 (stereo not drawn),103,90,103,91,99
O=C(Nc1ccc(C(F)(F)F)cc1)c1cccnc1N1CCOCC1,91,82,39*,95,83
S=C1NCCc2ccc(Cl)cc2C1c1ccccc1 (stereo not drawn),83,110,87,79,102
SMILES,PTEN del growth,HUVEC inhibit,H69AR inhibit,HCT116 bCat-KO,Lung fibro prol
CCCCn1c(NC(=S)Nc2ccccc2)nc2ccccc21,30,·,·,41,·
Nc1nc(N2CCCCC2)nc(N2CCCCC2)n1,97,97,98,91,95
Cc1ccc(-c2cc(-c3ccc(C)o3)nc(N)c2C#N)cc1,73,80,37*,64,96
Cn1nnnc1Sc1ncnc2scc(-c3ccc(F)cc3)c12,3.7*,·,·,5.5*,·
CN(C)S(=O)(=O)c1ccc(S(=O)(=O)N(Cc2ccco2)Cc2ccccc2Cl)cc1,80,94,40*,76,80
Cc1cc2cc(CCNC(=O)C3c4ccccc4Oc4ccccc43)c(=O)[nH]c2cc1C,32,·,·,37,·
CC(=O)Nc1ccc(NC(=O)Cn2cnc3c(cnn3C(C)(C)C)c2=O)cc1,97,97,57,97,99
CC(C)C(=O)NC(c1ccccc1)c1cc([N+](=O)[O-])c2cccnc2c1O (stereo not drawn),7,·,·,4.1*,·
COc1ccc(-c2noc(CSc3nnc(Cc4ccccc4)n3-c3cccc(C)c3)n2)cc1OC,73,99,56,86,95
COc1cc(C2Nc3cccc4cccc(c34)N2)ccc1OC(C)=O,94,75,·,89,108
CCOC(=O)c1c(NC(=O)Cn2nnc(-c3ccc(Cl)cc3)n2)sc(CC)c1C,100,100,113,94,105
COC(=O)C1=C(C)N(Cc2ccco2)C(=O)N[C@H]1c1ccc(Br)cc1,84,·,·,80,·
O=C(NC1=C(Nc2ccc(Cl)cc2)C(=O)c2ccccc2C1=O)c1ccccc1,49,·,·,34,·
O=c1cc(CO)oc(C(Nc2ccccn2)c2ccc(C(F)(F)F)cc2)c1O (stereo not drawn),86,91,19*,80,89
Cc1cc(NC(=O)CN2CCN(c3ccccc3F)CC2)nc2c1c(=O)oc1ccccc12,·,53,34*,·,91
Cc1ccsc1/C=C/C1=Cc2c(sc(NC(=O)CSc3n[nH]c(N)n3)c2C#N)C(C)(C)C1,74,15*,1.7*,75,89
COc1ccccc1-c1c(C)nn2c(N3CCCCCC3)cc(C)nc12,3.2*,·,·,2.6*,·
C=CCc1ccc(OCCOc2cccc3ccc(C)nc23)c(OC)c1,91,·,·,84,·
Cc1ccc(C(C)C)c(OCc2nnc(SCC(=O)Nc3ncc(C)s3)n2C)c1,86,91,9.8*,91,78
Cc1ccc(SCC(=O)NCc2cccnc2)cc1,97,90,97,96,105
N/C(=N\c1nc2ccccc2o1)NC(=O)c1ccccc1F,92,92,75,101,104
CCOC(=O)c1nn(-c2ccccc2C)c2nc(-c3ccc(Cl)cc3)c(C#N)c(=O)n12,2.1*,·,·,1.7*,·
O=C(CSCc1c(Cl)cccc1Cl)Nc1ccc2c(c1)OCCO2,80,·,·,85,·
CC(O)CNCc1ccc(-c2ccccc2)cc1 (stereo not drawn),66,·,·,69,·
O=c1oc2ccccc2cc1-c1nnc(NCc2ccco2)s1,35,71,32*,58,91
SMILES,PTEN del growth,HUVEC inhibit,H69AR inhibit,HCT116 bCat-KO,Lung fibro prol
OCCNc1c2ccccc2nc2c(F)c(F)c(F)c(F)c12,1.1*,·,·,1.5*,·
CCCc1nc2ccccc2c(C(=O)OCC(=O)Nc2cccc(S(=O)(=O)N3CCOCC3)c2)c1CC,·,55,35*,62,101
c1ccc(-c2cc3c(nn2)CCc2nonc2-3)cc1,89,106,92,94,108
O=C1NC(=S)N(C(=O)c2ccc(F)cc2)/C1=C/c1ccccc1,1.7*,·,·,12,·
COc1ccc(C2C(C(=O)OC3CCCCC3)=C(C)Nc3nnnn32)c(OC)c1OC (stereo not drawn),69,100,7.3*,66,93
CCCCC(CC)Cn1c2nc3ccccc3nc2c2c(=N)oc(C)nc21 (stereo not drawn),2.5*,2.5*,90,4.5*,75
CCN1c2ccccc2NC2N=C(OC)C(c3ccccc3)C21 (stereo not drawn),1.7*,2.1*,1.4*,1.9*,7.0*
CC(=O)/C(CN1CCCCC1)=N\O,95,93,102,117,98
Cc1cc2nc(C)n(CCCNC(=O)Nc3ccc(F)cc3)c2cc1C,88,106,88,99,98
CCCn1c(=O)[nH]c2ccccc21,101,85,96,99,104
